Test results published in ChEMBL document CHEMBL4038314, “Synthetic Modification within the "RPRL" Region of Apelin Peptides: Impact on Cardiovascular Activity and Stability to Neprilysin and Plasma Degradation” (J Med Chem, 2017).
The source made the active and inactive calls. The calls are words filed in the database; no cut-off is given here. Non-standard residues stand in square brackets, D forms with d. Residues, ends and D or L forms follow the SMILES beside them. Phe(4-Br) = N[C@@H](Cc1ccc(Br)cc1)C(=O)O; αMeR = C[C@](N)(CCCNC(=N)N)C(=O)O; αMeL = CC(C)C[C@](C)(N)C(=O)O; Nle = CCCC[C@H](N)C(=O)O; Aib = CC(C)(N)C(=O)O

Columns and labels:
[1] = biological target: T1, Neprilysin (Homo sapiens, UniProt P08473); test: Drug metabolism assessed as recombinant human NEP-medited peptide proteolysis at 1 mM up to 72 hrs by LC-MS analysis; type: ADME; conditions: 1000 µM
T1 sequence (P08473 whole entry): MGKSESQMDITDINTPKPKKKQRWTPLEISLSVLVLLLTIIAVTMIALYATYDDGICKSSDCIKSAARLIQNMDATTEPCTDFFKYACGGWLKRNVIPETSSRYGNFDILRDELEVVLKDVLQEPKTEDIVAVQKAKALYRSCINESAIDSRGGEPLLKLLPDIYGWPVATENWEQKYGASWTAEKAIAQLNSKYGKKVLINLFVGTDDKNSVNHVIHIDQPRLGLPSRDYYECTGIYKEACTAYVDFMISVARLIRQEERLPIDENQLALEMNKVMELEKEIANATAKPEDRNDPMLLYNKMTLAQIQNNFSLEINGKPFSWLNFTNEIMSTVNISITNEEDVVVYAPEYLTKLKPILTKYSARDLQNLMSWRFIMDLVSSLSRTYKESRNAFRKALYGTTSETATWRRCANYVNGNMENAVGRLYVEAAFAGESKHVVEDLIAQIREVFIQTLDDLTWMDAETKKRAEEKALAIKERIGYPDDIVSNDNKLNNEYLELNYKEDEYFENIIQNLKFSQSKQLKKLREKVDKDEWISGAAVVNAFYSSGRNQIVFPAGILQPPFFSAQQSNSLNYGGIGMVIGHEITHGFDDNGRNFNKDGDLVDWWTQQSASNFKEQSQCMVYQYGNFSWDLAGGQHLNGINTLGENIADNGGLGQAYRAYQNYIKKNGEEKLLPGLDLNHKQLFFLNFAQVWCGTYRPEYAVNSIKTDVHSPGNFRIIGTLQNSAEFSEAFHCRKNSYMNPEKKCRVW
How it was run: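 Recombinant human NEP, 3.1 nM final in 100 mM Tris, 100 mM NaCl, 10 μM ZnCl2, pH 7.5, preincubated 10 min at 37 °C. Then 5 μL of 1 mM peptide stock and dansyl-YVG internal standard added; incubated at 37 °C for up to 72 h. Extracted-ion LC−MS ratio of parent to standard compared with 0 h and converted to percent cleaved.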

[2] = biological target: T1, Neprilysin; test: Drug degradation in human plasma assessed as NEP-mediated degradation by measuring amount of apelin remaining after 60 mins by RP-HPLC analysis; type: ADME; conditions: 1 h
How it was run: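 Human plasma (20 μL) prewarmed to 37 °C, then 5 μL of 400 μM peptide added and incubated for set times; done in triplicate. Quenched with 10% aqueous TFA, dansyl-YVG internal standard added, and peptides recovered on a C18 spin column with 40% acetonitrile/0.1% TFA. Analysed by C18 RP-HPLC; peptide/standard peak-area ratio compared with the 0 min ratio.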

[3] = biological target: T1, Neprilysin; test: Inhibition of recombinant human NEP using pyr-1-apelin-13 as substrate assessed as peptide degradation at 1 mM preincubated for 10 mins followed by substrate addition measured after 72 hrs by LC-MS analysis; conditions: 1000 µM
How it was run: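 Recombinant human NEP, 3.1 nM in Tris/NaCl/10 μM ZnCl2 buffer, pH 7.5, preincubated 10 min at 37 °C with 5 μL of 1 mM analogue stock (equimolar to substrate) plus dansyl-YVG standard. Then 5 μL of 1 mM pyr-1-apelin-13 added. Aliquots taken at 0, 1, 4, 24 and 72 h and analysed by LC−MS; duplicate per time point.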

[4] = system: Mus musculus; test: Cardiovascular activity in anesthetized mouse assessed as decrease in blood pressure at 1.4 uM/kg, iv relative to control; type: functional, organism-based
How it was run: (§1)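 Mice under 1.5% isoflurane, body temperature held at 36 °C on a heating pad. Aorta cannulated via the right carotid artery with a 1.2F PV loop catheter to record arterial pressure and heart rate continuously. Peptide given systemically through the right internal jugular vein.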

[5] = system: Mus musculus; test: Cardiotoxicity in anesthetized mouse assessed as induction of tachycardia at 1.4 uM/kg, iv relative to control; type: toxicity, organism-based; conditions: in vivo, 1.4 µmol/kg; how it was run: as §1

CSCC[C@H](NC(=O)[C@@H]1CCCN1C(=O)CNC(=O)[C@H](CCCCN)NC(=O)[C@H](Cc1cnc[nH]1)NC(=O)[C@H](CO)NC(=O)[C@H](CC(C)C)NC(=O)[C@H](CCCNC(=N)N)NC(=O)[C@@H]1CCCN1C(=O)[C@H](CCCNC(=N)N)NC(=O)[C@@H]1CCC(=O)N1)C(=O)N1CCC[C@H]1C(=O)N[C@@H](Cc1ccccc1)C(=O)O
Drug metabolism [1]: Metabolite_Detected
Drug degradation [2]: 12%

CCCC[C@H](NC(=O)[C@@H]1CCCN1C(=O)CNC(=O)[C@H](CCCCN)NC(=O)[C@H](Cc1c[nH]cn1)NC(=O)[C@H](CO)NC(=O)[C@H](CC(C)C)NC(=O)[C@](C)(CCCNC(=N)N)NC(=O)[C@@H]1CCCN1C(=O)[C@H](CCCNC(=N)N)NC(=O)[C@@H]1CCC(=O)N1)C(=O)NC(C)(C)C(=O)N[C@@H](Cc1ccc(Br)cc1)C(=O)O
Drug metabolism [1]: Metabolite_Notdetected
Drug degradation [2]: 62%
inhibition (INH) [3]: Not Active

CCCC[C@H](NC(=O)[C@@H]1CCCN1C(=O)CNC(=O)[C@H](CCCCN)NC(=O)[C@H](Cc1c[nH]cn1)NC(=O)[C@H](CO)NC(=O)[C@@H](CC(C)C)NC(=O)[C@H](CCCNC(=N)N)NC(=O)[C@@H]1CCCN1C(=O)[C@H](CCCNC(=N)N)NC(=O)[C@@H]1CCC(=O)N1)C(=O)NC(C)(C)C(=O)N[C@@H](Cc1ccc(Br)cc1)C(=O)O
Drug metabolism [1]: Metabolite_Notdetected
Drug degradation [2]: 22%
inhibition (INH) [3]: Not Active
Activity [4]: inactive

CCCC[C@H](NC(=O)[C@@H]1CCCN1C(=O)CNC(=O)[C@H](CCCCN)NC(=O)[C@H](Cc1c[nH]cn1)NC(=O)[C@H](CO)NC(=O)[C@@H](CC(C)C)NC(=O)[C@H](CCCNC(=N)N)NC(=O)[C@@H]1CCCN1C(=O)[C@H](CCCNC(=N)N)NC(=O)[C@H](CCC(N)=O)NC(=O)[C@H](CCCNC(=N)N)NC(=O)[C@H](CCCNC(=N)N)NC(=O)[C@H](Cc1ccccc1)NC(=O)[C@@H](N)CCCCN)C(=O)NC(C)(C)C(=O)N[C@@H](Cc1ccc(Br)cc1)C(=O)O (H-KFRRQRPR[dL]SHKGP[Nle][Aib][Phe(4-Br)]-OH)
Drug metabolism [1]: Metabolite_Notdetected
Drug degradation [2]: 80%
inhibition (INH) [3]: Not Active
Activity [5]: Toxic

CCCC[C@H](NC(=O)[C@@H]1CCCN1C(=O)CNC(=O)[C@H](CCCCN)NC(=O)[C@H](Cc1c[nH]cn1)NC(=O)[C@H](CO)NC(=O)[C@](C)(CC(C)C)NC(=O)[C@H](CCCNC(=N)N)NC(=O)[C@@H]1CCCN1C(=O)[C@H](CCCNC(=N)N)NC(=O)[C@H](CCC(N)=O)NC(=O)[C@H](CCCNC(=N)N)NC(=O)[C@H](CCCNC(=N)N)NC(=O)[C@H](Cc1ccccc1)NC(=O)[C@@H](N)CCCCN)C(=O)NC(C)(C)C(=O)N[C@@H](Cc1ccc(Br)cc1)C(=O)O (H-KFRRQRPR[αMeL]SHKGP[Nle][Aib][Phe(4-Br)]-OH)
Drug metabolism [1]: Metabolite_Notdetected
Drug degradation [2]: 48%
inhibition (INH) [3]: Not Active
Activity [5]: Toxic

CCCC[C@H](NC(=O)[C@@H]1CCCN1C(=O)CNC(=O)[C@H](CCCCN)NC(=O)[C@H](Cc1c[nH]cn1)NC(=O)[C@H](CO)NC(=O)[C@H](CC(C)C)NC(=O)[C@](C)(CCCNC(=N)N)NC(=O)[C@@H]1CCCN1C(=O)[C@H](CCCNC(=N)N)NC(=O)[C@H](CCC(N)=O)NC(=O)[C@H](CCCNC(=N)N)NC(=O)[C@H](CCCNC(=N)N)NC(=O)[C@H](Cc1ccccc1)NC(=O)[C@@H](N)CCCCN)C(=O)NC(C)(C)C(=O)N[C@@H](Cc1ccc(Br)cc1)C(=O)O (H-KFRRQRP[αMeR]LSHKGP[Nle][Aib][Phe(4-Br)]-OH)
Drug metabolism [1]: Metabolite_Notdetected
Drug degradation [2]: 55%
inhibition (INH) [3]: Not Active
Activity [5]: Toxic
